In one test the test system is HT-29. The experiment in a line: Growth inhibition of HT29 cells after 48 hrs. In kind it is functional. The settings on record: Homo sapiens, HT-29, 48 h. In short, it runs like this:
(§1)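 NCI screening protocol. Cells in high-glucose DMEM with 5% bovine calf serum preincubated 24 h at 37 °C, 5% CO₂, then exposed 48 h to drug, final 10 to 0.3 µM (DMSO below 0.5%). TCA fixation, sulforhodamine B staining, absorbance at 585 nm against a plate fixed on treatment day to give growth inhibition and GI50. At least two experiments in triplicate.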

Another test concerns M21. Briefly: Growth inhibition of M21 cells after 48 hrs. The format is functional. The settings on record: Homo sapiens, M21, 48 h. In short, it runs like this:
as §1

The test system of the next test is MCF7. The experiment in a line: Growth inhibition of MCF7 cells after 48 hrs. In kind it is functional. The settings on record: Homo sapiens, MCF7, 48 h. In short, it runs like this: as §1
The next test deals with MDA-MB-231. The experiment in a line: Alkylation of beta-tubulin in MDA-MB-231 cells at 5 uM by electrophoretic mobility shift assay after 48 hrs. The format is cell-based. The settings on record: Homo sapiens.
The next test has as its system HT-1080. Briefly: Cell cycle arrest by accumulation at G2/M phase in HT1080 cells at 10 uM. In kind it is functional, Homo sapiens. In short, it runs like this: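 HT 1080 cells incubated with drug (dissolved in DMSO, 0.5% final DMSO in medium; DMSO control). Cells harvested, fixed in ice-cold ethanol, and 5 × 10⁵ cells per sample stained with propidium iodide 50 µg/mL plus RNase A 40 U/mL for 30 min at room temperature. Flow cytometry gave % apoptotic cells and % G0/G1, S and G2/M populations.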

Test [1] relates to M21 (human). The experiment in a line: Induction of apoptosis in M21 cells at 3 uM.
The test system of test [2] is M21 (human). The experiment in a line: Induction of apoptosis in M21 cells at 10 uM.
For test [3], the system named is M21 (human). Briefly: Induction of apoptosis in M21 cells at 25 uM.
In test [4] the test system is M21 (human). The experiment in a line: Cell cycle arrest by accumulation at S phase in M21 cells at 3 uM.
In test [5] the test system is M21 (human). Briefly: Cell cycle arrest by accumulation at S phase in M21 cells at 10 uM.
The subject of test [6] is M21 (human). Briefly: Cell cycle arrest in M21 cells by accumulation at S phase at 25 uM.
Test [7] deals with M21 (human). The experiment in a line: Cell cycle arrest by accumulation at G2/M phase in M21 cells at 3 uM.
Test [8] deals with M21 (human). The experiment in a line: Cell cycle arrest by accumulation at G0/G1 phase in M21 cells at 3 uM.
Test [9] deals with M21 (human). The experiment in a line: Cell cycle arrest in M21 cells by accumulation at G2/M phase at 25 uM.
Test [10] relates to M21 (human). The experiment in a line: Cell cycle arrest by accumulation at G0/G1 phase in M21 cells at 10 uM.
For test [11], the system named is M21 (human). Briefly: Cell cycle arrest in M21 cells by accumulation at G0/G1 phase at 25 uM.
Test [12] deals with M21 (human). The experiment in a line: Induction of apoptosis in M21 cells at 4 uM.
The test system of test [13] is M21 (human). Briefly: Induction of apoptosis in M21 cells at 1.2 uM.
For test [14], the system named is M21 (human). The experiment in a line: Cell cycle arrest in M21 cells by accumulation at S phase at 4 uM.
Test [15] has as its system M21 (human). Briefly: Cell cycle arrest in M21 cells by accumulation at S phase at 1.2 uM.
Test [16] relates to M21 (human). The experiment in a line: Cell cycle arrest by accumulation at G2/M phase in M21 cells at 4 uM.
Test [17] relates to M21 (human). Briefly: Cell cycle arrest in M21 cells by accumulation at G0/G1 phase at 4 uM.
The subject of test [18] is M21 (human). Briefly: Cell cycle arrest in M21 cells by accumulation at G2/M phase at 1.2 uM.
Test [19] concerns M21 (human). Briefly: Cell cycle arrest in M21 cells by accumulation at G0/G1 phase at 1.2 uM.

What is called GI50 is the concentration that inhibits growth by half. Low readings indicate greater sensitivity of the cells, high ones lower sensitivity of the cells. With `COc1cccc(NC(=O)NCCCl)c1`, the GI50 with HT-29, in the test on M21 and in the test with MCF7 was over 10 µM each time.

`COCCCc1cccc(NC(=O)NCCCl)c1`: the GI50 with HT-29 was 4 µM; in the test with M21, 5 µM; in the test with MCF7, over 10 µM.

Take `COCc1cccc(NC(=O)NCCCl)c1`: the GI50 in the test with HT-29, in the test with M21 and in the test on MCF7 was over 10 µM throughout.

Consider `COCCCCc1cccc(NC(=O)NCCCl)c1`, for which the GI50 in the test with HT-29 is 1 µM; in the test with M21, 2 µM; with MCF7, 3 µM.

In the case of `CCCCCCCc1cccc(NC(=O)NCCCl)c1`, the 50% growth inhibitory concentration (GI50) in the test on HT-29 amounted to 1 µM; in the test on M21, 1 µM; with MCF7, 2 µM.

As for `COCCCCCc1cccc(NC(=O)NCCCl)c1`, the GI50 with MCF7 is 1 µM. The Activity is 81% in the test with MDA-MB-231; 68.57% in the test on HT-1080; 8.5% with M21 (human) [1]; 9.02% in the test on M21 (human) [2]; 8.63% with M21 (human) [3]; 19.98% in the test with M21 (human) [4]. Further, the Activity in the test with M21 (human) [5] was found to be 14.37%; in the test on M21 (human) [6], 13.79%; with M21 (human) [7] it was 40.22%; in the test with M21 (human) [8], 31.28%; with M21 (human) [9] it was 70.84%; in the test with M21 (human) [10] it was 7.52%. The Activity with M21 (human) [11] amounted to 6.74%.

In the case of `O=C(NCCCl)Nc1cccc(CCCCCO)c1`, the Activity with M21 (human) [12] is recorded as 9.83%; in the test on M21 (human) [2], 10.71%; with M21 (human) [13] it was 7.58%; in the test with M21 (human) [14], 12.12%; in the test on M21 (human) [5] it was 12.11%; with M21 (human) [15], 16.65%. For the same molecule, the Activity was 70.24% in the test on M21 (human) [16]; 7.57% with M21 (human) [17]; 21.82% in the test with M21 (human) [18]; 5.9% in the test on M21 (human) [10]; 54.35% in the test with M21 (human) [19].

In the case of `CCCCCc1cccc(NC(=O)NCCCl)c1`, in the test with MCF7, the GI50 turned out to be 1 µM. Moreover, the Activity in the test on MDA-MB-231 worked out at 90%; in the test with HT-1080, 68.06%; in the test on M21 (human) [1], 6.16%; with M21 (human) [2], 8.59%; with M21 (human) [3] it was 7.84%; with M21 (human) [4], 17.75%. Moreover, the Activity in the test on M21 (human) [5] was determined as 13.28%; in the test with M21 (human) [6], 15.23%; in the test on M21 (human) [7] it was 60.78%; in the test on M21 (human) [8] it was 15.06%; with M21 (human) [9] it was 68.48%; in the test on M21 (human) [10] it was 7.85%. The molecule further registered an Activity in the test on M21 (human) [11] of 8.75%.

As for `CCCCCCc1cccc(NC(=O)NCCCl)c1`, the GI50 with HT-29, in the test on M21 and with MCF7 was 1 µM throughout.

On to `COCCc1cccc(NC(=O)NCCCl)c1`, for which the GI50 in the test on HT-29 stood at 4 µM; in the test on M21, 6 µM; in the test with MCF7, 14 µM.

The values above are taken from ChEMBL document CHEMBL1142887, “N-Phenyl-N'-(2-chloroethyl)ureas (CEU) as potential antineoplastic agents. Part 2: role of omega-hydroxyl group in the covalent binding to beta-tubulin” (2007).
